{"source": "paper PMC12800297", "about": "(Communications Chemistry, 2025)", "key": {"[1]": {"tested_on": "A2AR (thermostabilized A2AR-BRIL)", "assay": "MIDAS equilibrium dialysis with LC-MS metabolite screen", "format": "binding, human", "details": "p < 0.05, Supplementary Fig. 2a"}, "[2]": {"target": "A2AR-ΔCTD (Homo sapiens, UniProt P29274, N154A)", "sequence (P29274 8-316 N154A)": "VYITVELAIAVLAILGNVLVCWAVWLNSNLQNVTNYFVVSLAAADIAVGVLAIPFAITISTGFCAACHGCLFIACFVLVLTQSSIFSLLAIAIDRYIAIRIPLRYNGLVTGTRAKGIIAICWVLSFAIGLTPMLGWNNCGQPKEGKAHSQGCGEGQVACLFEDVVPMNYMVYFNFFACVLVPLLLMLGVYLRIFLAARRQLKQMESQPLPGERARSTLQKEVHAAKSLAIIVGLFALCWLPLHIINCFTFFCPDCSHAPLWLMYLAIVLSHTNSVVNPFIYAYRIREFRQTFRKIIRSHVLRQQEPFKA", "assay": "Competition fluorescence polarization", "format": "binding", "how_it_was_run": "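Receptor was preincubated with metabolite for 10 min, then mixed with fluorescent NECA (10 nM final) for 10 min at room temperature with gentle shaking. Fluorescence polarization was read.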"}, "[3]": {"target": "T1, A2AR (Homo sapiens, UniProt P29274, N154A)", "T1 sequence (P29274 8-316 N154A)": "as above", "assay": "GTP hydrolysis assay", "format": "biochemical", "details": "for agonist efficacy: GTP hydrolysis assay; for fold decrease/reduction in potency compared to adenosine: GTP hydrolysis assay EC50 values; for Activation screen: metabolites at 10 μM, replicates"}, "[4]": {"tested_on": "HEK293 cells stably expressing A2AR", "assay": "HTRF cAMP detection assay, agonist activation", "format": "cell-based, human"}, "[5]": {"target": "T1, A2AR", "assay": "GTP hydrolysis assay", "format": "biochemical", "details": "for Inhibition screen: metabolites at 100 μM, with adenosine, replicates, 100 µM"}, "[6]": {"tested_on": "HEK293 cells stably expressing A2AR", "assay": "HTRF cAMP detection assay, inhibition of adenosine-induced cAMP production", "format": "cell-based, human", "details": "for inhibition of adenosine-induced cAMP production: concentration-dependent assay"}, "[7]": {"target": "T1, A2AR", "assay": "Differential scanning fluorimetry", "format": "binding", "details": "dose-response DSF"}, "[8]": {"target": "A2AR H75A (Homo sapiens, UniProt P29274, H75A/N154A)", "sequence (P29274 8-316 H75A/N154A)": "as the sequence (P29274 8-316 N154A) above, with H68A counted along it", "assay": "GTP hydrolysis inhibition comparison, A2AR mutant", "format": "biochemical", "details": "20 µM PGD2, Supplementary Fig. 10"}, "[9]": {"target": "A2AR Q163E/H75A (Homo sapiens, UniProt P29274, H75A/N154A/Q163E)", "sequence (P29274 8-316 H75A/N154A/Q163E)": "as the sequence (P29274 8-316 N154A) above, with H68A, Q156E counted along it", "assay": "GTP hydrolysis inhibition comparison, A2AR mutant", "format": "biochemical", "details": "20 µM PGD2, Supplementary Fig. 10"}, "[10]": {"target": "A2AR K233A (Homo sapiens, UniProt P29274, K233A/N154A)", "sequence (P29274 8-316 N154A/K233A)": "as the sequence (P29274 8-316 N154A) above, with K226A counted along it", "assay": "GTP hydrolysis inhibition comparison, A2AR mutant", "format": "biochemical", "details": "20 µM PGD2, Supplementary Fig. 10"}, "[11]": {"tested_on": "A2AR V84 to alanine", "details": "V84 mutated to alanine; cited from earlier work"}, "[12]": {"tested_on": "A2AR H278 to alanine", "details": "H278 mutated to alanine; cited from earlier work"}}, "note": "pEC50, pIC50: −log10 of the molar value. “Also recorded” adds a separate entry of the source."}
{"smiles": "Nc1ncnc2c1ncn2[C@@H]1O[C@H](CSCC[C@H](N)C(=O)O)[C@@H](O)[C@H]1O", "note": "[SAH, S-adenosyl-L-homocysteine]", "values": [{"measurement": "MIDAS enrichment, statistical significance", "setting": "[1]", "result": "did not meet the statistical significance threshold"}, {"measurement": "effect on affinity of fluorescently labeled NECA to A2AR", "setting": "[2]; 100 µM SAH or DA", "result": "reduced the affinity of NECA"}, {"measurement": "pEC50", "setting": "[3]", "result": 5.30}, {"measurement": "agonist efficacy", "setting": "[3]", "result": "full agonists"}, {"measurement": "fold decrease/reduction in potency compared to adenosine", "setting": "[3]", "result": "> 250", "unit": "fold"}, {"measurement": "Activation screen", "setting": "[3]", "result": "activated A2AR; also recorded: sub-maximal activation"}, {"measurement": "pEC50", "setting": "[4]; Homo sapiens, HEK293", "result": "~5.30"}]}
{"smiles": "CCCCC[C@H](O)/C=C/[C@H]1[C@H](O)CC(=O)[C@@H]1C/C=C\\CCCC(=O)O", "note": "[PGE2]", "values": [{"measurement": "MIDAS enrichment, statistical significance", "setting": "[1]", "result": "significantly enriched"}, {"measurement": "effect on affinity of fluorescently labeled NECA to A2AR", "setting": "[2]; 500 µM prostaglandin", "result": "none of the three prostaglandins – PGI2, PGE2, and PGD2 were able to displace a fluorescently-labeled orthosteric ligand"}, {"measurement": "Inhibition screen", "setting": "[5]", "result": "no effect"}, {"measurement": "inhibition of adenosine-induced cAMP production", "setting": "[6]", "result": "no significant effect"}]}
{"smiles": "Nc1ncnc2c1ncn2[C@H]1C[C@H](O)[C@@H](CO)O1", "note": "[DA, 2’-deoxyadenosine]", "values": [{"measurement": "MIDAS enrichment, statistical significance", "setting": "[1]", "result": "did not meet the statistical significance threshold"}, {"measurement": "effect on affinity of fluorescently labeled NECA to A2AR", "setting": "[2]; 100 µM SAH or DA", "result": "reduced the affinity of NECA"}, {"measurement": "pEC50", "setting": "[3]", "result": 4.82}, {"measurement": "agonist efficacy", "setting": "[3]", "result": "full agonists"}, {"measurement": "fold decrease/reduction in potency compared to adenosine", "setting": "[3]", "result": "> 800", "unit": "fold"}, {"measurement": "Activation screen", "setting": "[3]", "result": "activated A2AR; also recorded: sub-maximal activation"}, {"measurement": "A2AR activation in HEK293 cells", "setting": "[4]; cell-based cAMP detection assay, Supplementary Fig. 12c", "result": "required millimolar concentrations for activation"}]}
{"smiles": "CCCCC[C@H](O)/C=C/[C@@H]1[C@H]2C/C(=C/CCCC(=O)O)O[C@H]2C[C@H]1O", "note": "[PGI2]", "values": [{"measurement": "MIDAS enrichment, statistical significance", "setting": "[1]", "result": "significantly enriched"}, {"measurement": "effect on affinity of fluorescently labeled NECA to A2AR", "setting": "[2]; 500 µM prostaglandin", "result": "none of the three prostaglandins – PGI2, PGE2, and PGD2 were able to displace a fluorescently-labeled orthosteric ligand"}, {"measurement": "Inhibition screen", "setting": "[5]", "result": "no effect"}]}
{"smiles": "CCCCC[C@H](O)/C=C/[C@H]1C(=O)C[C@H](O)[C@@H]1C/C=C\\CCCC(=O)O", "note": "[PGD2, prostaglandin D2]", "values": [{"measurement": "MIDAS enrichment, statistical significance", "setting": "[1]", "result": "significantly enriched"}, {"measurement": "effect on melting temperature (Tm) of A2AR", "setting": "[7]", "result": "concentration-dependent increase in the melting temperature (Tm)"}, {"measurement": "effect on affinity of fluorescently labeled NECA to A2AR", "setting": "[2]; 500 µM prostaglandin", "result": "none of the three prostaglandins – PGI2, PGE2, and PGD2 were able to displace a fluorescently-labeled orthosteric ligand"}, {"measurement": "inhibition of A2AR in competition activity assay", "setting": "[5]; 500 μM PGD2, saturating adenosine up to 100 µM", "result": "sustained inhibition; also recorded: near-complete inhibition"}, {"measurement": "pIC50", "setting": "[5]; IC50, dose-response assay, Supplementary Fig. 5a", "result": 3.74}, {"measurement": "Inhibition screen", "setting": "[5]", "result": "completely inhibiting A2AR activity"}, {"measurement": "fold increase in the IC50 in cell-based assay relative to protein-based assay", "setting": "[6]; HTRF cAMP vs GTP hydrolysis", "result": "approximately 8 fold"}, {"measurement": "inhibition of adenosine-induced cAMP production", "setting": "[6]", "result": "near-complete inhibition"}, {"measurement": "change of PGD2-mediated inhibition by mutation", "setting": "[8]", "result": "comparatively no effect"}, {"measurement": "change of PGD2-mediated inhibition by mutation", "setting": "[9]", "result": "minor reduction of inhibition"}, {"measurement": "change of PGD2-mediated inhibition by mutation", "setting": "[10]", "result": "no change"}]}
{"smiles": "Nc1ncnc2[nH]cnc12", "note": "[Adenine]", "values": [{"measurement": "MIDAS enrichment, statistical significance", "setting": "[1]", "result": "significantly enriched"}]}
{"smiles": "CN(C)c1ncnc2nc[nH]c12", "note": "[DMAP, dimethylaminopurine]", "values": [{"measurement": "MIDAS enrichment, statistical significance", "setting": "[1]", "result": "significantly enriched"}]}
{"smiles": "CCNC(=O)[C@H]1O[C@@H](n2cnc3c(N)nc(NCCc4ccc(CCC(=O)O)cc4)nc32)[C@H](O)[C@@H]1O", "note": "[CGS21680]", "values": [{"measurement": "reduction in binding", "setting": "[11]", "result": "> 98", "unit": "%"}, {"measurement": "reduction in binding", "setting": "[12]", "result": "> 98", "unit": "%"}]}
